Data taken from ChEMBL document CHEMBL1150273, “Aza-peptidyl Michael acceptors. A new class of potent and selective inhibitors of asparaginyl endopeptidases (legumains) from evolutionarily diverse pathogens” (J Med Chem, 2008).
The source made the active and inactive calls. No cut-off for these calls is given here.

Assays:
Schistosoma mansoni = assay: Inhibition of Schistosoma mansoni AE assessed as ratio of pseudo-first-order inhibition rate constant to inhibitor concentration
Procedure, shortened: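 Autoactivated recombinant SmAE added to six inhibitor concentrations (0–1 µM final) in 0.1 M citrate phosphate, 2 mM DTT, pH 6.8 with 20 µM Cbz-Ala-Ala-Asn-AMC; progress followed every 2 s for 30 min at 25 °C (ex 355, em 460 nm); kobs/[I] by nonlinear regression, corrected for substrate by factor 1.33.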

[1] = Inhibition of Trichomonas vaginalis G3 AE1 expressed in Pichia pastoris after 20 mins
Procedure, shortened: (§1)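 Recombinant AE zymogens expressed in Pichia pastoris; SmAE and TvAE1 autoactivated in 0.5 M sodium acetate, 4 mM DTT, pH 4.5, 37 °C, 3 h to overnight; IrAE used without activation. Buffer 0.1 M citrate phosphate, 4 mM DTT, pH 6.8 (SmAE, TvAE1) or pH 5.5 (IrAE). Inhibitor 2.0–0.0002 µM final, 20 min preincubation at room temperature; 10 µM final Cbz-Ala-Ala-Asn-AMC, 20 min; IC50 from RFU/min vs concentration.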

Papain (Carica papaya) = target: T1, Papain (Carica papaya) (UniProt P00784); assay: Inhibition of papain assessed as ratio of pseudo-first-order inhibition rate constant to inhibitor concentration
T1 sequence (whole entry): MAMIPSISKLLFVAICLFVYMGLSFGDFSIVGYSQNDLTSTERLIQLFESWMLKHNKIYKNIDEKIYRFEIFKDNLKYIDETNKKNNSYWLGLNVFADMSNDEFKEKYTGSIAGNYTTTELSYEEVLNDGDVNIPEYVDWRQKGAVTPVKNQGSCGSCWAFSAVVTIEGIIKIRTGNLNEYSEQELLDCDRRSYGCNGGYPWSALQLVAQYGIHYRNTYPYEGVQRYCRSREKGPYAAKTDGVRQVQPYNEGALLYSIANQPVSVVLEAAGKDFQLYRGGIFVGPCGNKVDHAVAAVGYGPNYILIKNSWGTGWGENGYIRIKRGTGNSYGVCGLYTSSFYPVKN
Procedure, shortened: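 Papain, about 0.29 mg/mL, incubated with inhibitor in 50 mM Hepes, 2.5 mM DTT, 2.5 mM EDTA, pH 7.5; aliquots taken over time into 53.7 µM Cbz-Phe-Arg-pNA; p-nitroanilide release read at 405 nm at room temperature; pseudo-first-order inactivation kinetics.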

Caspase-8 (Homo sapiens) = Caspase-8 (Homo sapiens) (UniProt Q14790); assay: Inhibition of caspase 8 assessed as ratio of pseudo-first-order inhibition rate constant to inhibitor concentration
Sequence of Caspase-8 (Homo sapiens) (Q14790 217-374 limits assumed): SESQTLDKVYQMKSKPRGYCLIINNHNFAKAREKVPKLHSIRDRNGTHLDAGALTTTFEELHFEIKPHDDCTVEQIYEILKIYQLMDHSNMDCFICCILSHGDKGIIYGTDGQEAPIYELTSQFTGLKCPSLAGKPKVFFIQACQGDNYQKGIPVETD
Sequence of Caspase-8 (Homo sapiens) (Q14790 385-479 limits assumed): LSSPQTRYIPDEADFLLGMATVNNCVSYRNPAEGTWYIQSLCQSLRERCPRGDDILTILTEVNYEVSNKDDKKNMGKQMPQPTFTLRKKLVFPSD
Procedure, shortened: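 Caspase-8 at 50 nM final, assayed in the same Pipes/NaCl/CHAPS/sucrose/DTT buffer, pH 7.2, 37 °C with Ac-Asp-Glu-Val-Asp-AMC by the progress curve method; inhibitor stocks 5 × 10^-3 to 2.42 × 10^-6 M in DMSO; rates corrected for substrate using KM 6.79 µM.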

[2] = Inhibition of Schistosoma mansoni AE expressed in Pichia pastoris after 20 mins; procedure, shortened: as §1
[3] = Stability assessed as half life in citrate phosphate buffer at pH 5.8 in presence of dithiothreitol; format: physicochemical; conditions: citrate phosphate buffer with dithiothreitol

| SMILES | Ratio (Schistosoma mansoni) [M⁻¹ s⁻¹] | IC50 [1] [nM] | Ratio (Papain (Carica papaya)) [M⁻¹ s⁻¹] | Activity (Caspase-8 (Homo sapiens)) | IC50 [2] [nM] | half-life [3] [h] | Activity (Papain (Carica papaya)) |
| --- | --- | --- | --- | --- | --- | --- | --- |
| C[C@H](NC(=O)OCc1ccccc1)C(=O)N[C@@H](C)C(=O)NN(CC(N)=O)C(=O)/C=C/C(=O)N(Cc1ccccc1)Cc1ccccc1 | 5800 | 10 | 1 | inactive | 45 |  |  |
| C[C@H](NC(=O)OCc1ccccc1)C(=O)N[C@@H](C)C(=O)NN(CC(N)=O)C(=O)/C=C/C(=O)N(C)Cc1ccccc1 |  | 0.55 |  | inactive |  | 6.27 | inactive |
| C[C@H](NC(=O)OCc1ccccc1)C(=O)N[C@@H](C)C(=O)NN(CC(N)=O)C(=O)/C=C/C(=O)N(C)Cc1cccc2ccccc12 | 16900 | < 1 |  | inactive | 35 |  | inactive |
| CCOC(=O)/C=C/C(=O)N(CC(N)=O)NC(=O)[C@H](C)NC(=O)[C@H](C)NC(=O)OCc1ccccc1 |  | 4.5 |  | inactive | 31 | 0.317 | inactive |
